Publication PMC7816766 (Journal of Medicinal Chemistry, 2020)

Key:
[1] = tested on: human breast cancer cells; assay: Combination treatment with docetaxel or cisplatin, CyQuant assay; format: cell-based; settings: 1 μM 7g for 6 h, then 0–100 nM docetaxel or 0–20 μM cisplatin, 72 h
[2] = tested on: EGFR, JAK2, Src, AKT and ERK1/2; assay: Immunoblotting for nonspecific effects in MDA-MB-231 cells; format: cell-based, human; settings: 1 or 3 μM
[3] = tested on: MDA-MB-231 and MDA-MB-468 cells; assay: Induction of apoptosis, PARP cleavage by Western blotting; format: cell-based, human; settings: 1 or 3 μM, 3–24 h
[4] = tested on: MDA-MB-231 or MDA-MB-468 cells; assay: Cell viability/growth of breast cancer cells harboring active STAT3; format: cell-based, human; settings: at 1 μM or less
[5] = tested on: c-Myc, VEGF, Bcl-2, survivin; assay: Immunoblotting for STAT3 target gene expression in MDA-MB-231 cells; format: cell-based, human; settings: 1 or 3 μM, 3–24 h
How it was run: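 MDA-MB-231 cells were treated with 1 or 3 μM test compound for 3–24 h; controls received 0.05% DMSO. Whole-cell lysates were prepared in RIPA buffer. Equal total protein was run on SDS-PAGE and immunoblotted for c-Myc, Bcl-2, VEGF and survivin, with tubulin as loading control. Results came from two to three independent determinations.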

[6] = tested on: MDA-MB-231 cells; assay: Clonogenic; format: cell-based, human; settings: treated once
How it was run: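 Cells were seeded as single-cell cultures at 250 cells per well. They were treated once the next day with test compound at 0–1 μM and cultured until large colonies were visible. Colonies were stained with crystal violet for 4 h and photographed. Data came from three independent determinations.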

[7] = tested on: STAT3 DNA-binding activity in MDA-MB-468 cells; assay: Constitutive STAT3 DNA-binding activity in treated breast cancer cells; format: cell-based, human
How it was run: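 MDA-MB-468 cells were treated with 5 μM test compound for 1–3 h; controls received 0.05% DMSO. Nuclear extracts of equal total protein were incubated with 33P-labelled hSIE probe (c-fos m67 variant) for 30 min at 30 °C. STAT3:DNA complexes were then resolved by EMSA. Results came from two to three independent determinations.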

[8] = tested on: pY705STAT3; assay: Immunoblotting for pY705STAT3 in treated breast cancer cells; format: cell-based, human; settings: 1–5 μM, 0–24 h (BBI-608 0.5–5 μM, 2–3 h)
How it was run: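 Controls received 0.05% DMSO. Equal-protein RIPA whole-cell lysates were immunoblotted for pY705STAT3, STAT3 and tubulin. Results came from two to three independent determinations.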

[9] = Human HLM MetID study; format: in vitro ADME; settings: preliminary results

O=C1OCc2cc(N(Cc3ccc(C4CCCCC4)cn3)C(=O)[C@H]3CCN3S(=O)(=O)c3c(F)c(F)c(F)c(F)c3F)ccc21 [Compound 7g]
response to combined treatment with docetaxel or cisplatin [1]: strong shift of the dose–response curves to the left indicative of an enhanced response
effect on tyrosine kinases EGFR, JAK2, Src, or AKT and ERK1/2 [2]: no measurable effect
PARP cleavage [3]: induced poly (ADP-ribose) polymerase (PARP) cleavage
viability, anchorage-dependent and independent growth, and colony formation [4]: strongly inhibited
expression of STAT3 target genes c-Myc, VEGF, Bcl-2, survivin [5]: inhibited the expression
inhibition of colony formation ([6]; 0.5 μM): significant inhibition of colony formation
inhibition of colony formation ([6]; 1 μM): complete inhibition of colony formation
earliest time of inhibition of STAT3 DNA-binding activity in cells ([7]; MDA-MB-468): 5 min
constitutive STAT3 DNA-binding activity in cells ([7]; cells treated with 1–5 μM (BBI-608 0.5–5 μM, 2–3 h)): inhibited to variable degrees
pY705STAT3 in breast cancer cells [8]: inhibited pY705STAT3 in dose- and time-dependent manner
species found in HLM MetID study [9]: both the parent compound and its hydroxy-acid metabolite
